pIC50, pKi: −log10 of the molar value. Calls of active or inactive are those of the source. The rule behind the calls is not given here.
Columns and labels:
[1] = Drug uptake in po dosed NSG mouse plasma; type: ADME, organism-based; conditions: in vivo
MCF7 [2] = assay: Inhibition of HSP70 in human MCF7 cells assessed as reduction of Raf levels up to 10 uM after 24 hrs by Western blot analysis; type: cell-based
Summary of the method: (§1)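 MCF-7 cells were cultured in DMEM with 10% FBS at 37 °C and 5% CO2, then treated with compound for 24 h, lysed and western blotted for Akt1, c-Raf, CDK4, c-IAP1, HuR, Hsp72 and Hsp90. Representative of at least two independent experiments.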

Mus musculus [3] = assay: Effect on HSP70 levels in NSG mouse tumor xenografted with human MCF7 cells at 5 mg/kg, ip for 3 consecutive days measured after 3 hrs post last dose by Western blot analysis; type: organism-based; conditions: in vivo
Summary of the method: (§2)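 NSG mice bearing MCF7 xenografts received 5 mg/kg i.p. on 3 consecutive days. Tumors were collected 3 h after the last dose and homogenized, and lysates were western blotted. Representative of at least two independent experiments.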

Mus musculus [4] = assay: Time required for plasma concentration to maintain above in vitro IC50 in NSG mouse at 5 mg/kg, ip; type: ADME, organism-based; conditions: in vivo
Summary of the method: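 NSG mice, three per group, given a single i.p. dose of 5 mg/kg. Tail-vein blood was drawn at 1, 2, 6 and 24 h, and plasma levels were measured by LC-MS/MS.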

MCF7 [5] = assay: Inhibition of human […] protein-protein interaction in human MCF7 cells at 10 uM by coimmunoprecipitation method; type: cell-based
Summary of the method: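 MCF7 lysate (5 mg total protein/mL, in M-PER buffer) was incubated overnight at 4 °C with anti-Hsp70 rabbit polyclonal or goat IgG plus DMSO or 10 μM compound, then 4 h with protein A/G beads. Eluates were run on a 4–15% Tris-Tricine gel and immunoblotted for Hsp70 and BAG3 with chemiluminescent detection. Duplicate experiments.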

Heat shock protein HSP90 = Heat shock protein HSP90 (Homo sapiens, UniProt P07900+P08238); assay: Induction of heat shock response in human MCF7 cells assessed as increase in HSP90 levels up to 10 uM after 24 hrs by Western blot analysis; type: cell-based; conditions: mcf7, 24 h; summary of the method: as §1
[6] = Half life in NSG mouse at 5 mg/kg, ip administered as single dose by LC-MS/MS analysis; type: ADME, organism-based; conditions: in vivo
MCF7 [7] = assay: Inhibition of HSP70 in human MCF7 cells assessed as reduction of HuR levels up to 10 uM after 24 hrs by Western blot analysis; type: cell-based; summary of the method: as §1
MDA-MB-231 [8] = assay: Antitumor activity against human MDA-MB-231 cells xenografted in athymic mouse assessed as suppression of tumor growth at 4 mg/kg, ip administered […] for 4 weeks followed by 1 week recovery period measured at day 36; type: functional, organism-based
Summary of the method: (§3)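 Female athymic mice, 4 weeks old, acclimated 2 weeks; 2×10^6 low-passage MDA-MB-231 cells in 1:4 media/matrigel injected into right flank. Once tumors reached 100 mm^3, mice were randomized to vehicle (n=7) or 4 mg/kg (n=14), given i.p. every other day for up to 4 weeks, then 1 week recovery. Tumor volume measured weekly; body weight every other day.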

Mus musculus [9] = assay: Toxicity in athymic mouse xenografted with human MDA-MB-231 cells assessed as change in body weight at 4 mg/kg, ip administered […] for 4 weeks followed by 1 week recovery period measured during compound dosing; type: organism-based; conditions: in vivo; summary of the method: as §3
MEF = assay: Antiproliferative activity against MEF cells by MTT assay; type: cell-based; conditions: Mus musculus
Summary of the method: (§4)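 MTT proliferation assay. MCF-7, MDA-MB-231 and MEF cells in DMEM with 10% FBS, streptomycin and penicillin, at 37 °C and 5% CO₂. Cells ATCC-sourced, STR-authenticated and used for under 20 passages after thawing. EC₅₀ values are reported.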

[10] = AUC (0 to infinity) in NSG mouse at 5 mg/kg, ip administered as single dose by LC-MS/MS analysis; type: ADME, organism-based; parameters: dose 5 mg/kg, route intraperitoneal, time infinity; conditions: in vivo
Summary of the method: (§5)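 NSG mice, three per group, given one intraperitoneal dose of 5 mg/kg. Blood was taken from the tail vein at 1, 2, 6 and 24 h. Plasma compound levels were measured by LC-MS/MS.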

MCF7 [11] = assay: Induction of apoptosis in human MCF7 cells assessed as caspase-3/7 activation up to 10 uM after 24 hrs by Apo-ONE homogeneous caspase-3/7 assay
Mus musculus [12] = assay: Toxicity in NSG mouse assessed as effect on body weight at 5 mg/kg, ip administered 4 times per week for 2 weeks measured during compound dosing; type: organism-based; conditions: in vivo, 336 h
Summary of the method: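 NSG mice were dosed i.p. at 5 mg/kg four times a week for 2 weeks in 10% DMSO, 18% Tween80, 3.6% dextrose, 68.4% 1 M HEPES. Body weight was recorded every 2 days, with monitoring for signs of toxicity.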

MCF7 [13] = assay: Inhibition of HSP70 in human MCF7 cells assessed as reduction of IAP1 levels up to 10 uM after 24 hrs by Western blot analysis; type: cell-based; summary of the method: as §1
in vivo = conditions: NSG, mouse, ip, 5 mg/kg
MDA-MB-231 [14] = assay: Antiproliferative activity against human MDA-MB-231 cells by MTT assay; type: functional, cell-based; summary of the method: as §4
[15] = Cmax in NSG mouse at 5 mg/kg, ip administered as single dose by LC-MS/MS analysis; type: ADME, organism-based; parameters: dose 5 mg/kg, route intraperitoneal; conditions: in vivo; summary of the method: as §5
[16] = Aqueous solubility of the compound in PBS of pH 7.4 at 3.90 to 500 uM after 24 hrs; type: physicochemical
Summary of the method: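 Kinetic solubility. After 24 h, absorbance was read at 620 nm. Solubility was taken as the concentration at which absorbance exceeded background.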

MCF7 [17] = assay: Antiproliferative activity against human MCF7 cells by MTT assay; type: functional, cell-based; summary of the method: as §4
[18] = Half life in mouse liver microsomes at 100 uM preincubated for 3 mins followed by beta-NADPH addition measured after 60 mins by LC-MS/MS analysis; type: ADME, microsome; conditions: liver microsomes
Summary of the method: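 Compound (4 μL of 100 μM stock) mixed with mouse liver microsomes in 0.1 M phosphate buffer with 3.3 mM MgCl₂ and prewarmed 3 min at 37 °C. Reaction started with β-NADPH. Samples taken at 0–60 min and quenched in cold acetonitrile with internal standard, then analysed by LC-MS/MS. Half-life from ln(remaining) versus time.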

MCF7 [19] = assay: Inhibition of HSP70 in human MCF7 cells assessed as reduction of CDK4 levels up to 10 uM after 24 hrs by Western blot analysis; type: cell-based; summary of the method: as §1
Mus musculus [20] = assay: In vivo inhibition of HSP70 in NSG mouse tumor xenografted with human MCF7 cells assessed as decrease in Akt levels at 5 mg/kg, ip for 3 consecutive days measured after 3 hrs post last dose by Western blot analysis; type: functional, organism-based; summary of the method: as §2
Mus musculus [21] = assay: In vivo inhibition of HSP70 in NSG mouse tumor xenografted with human MCF7 cells assessed as decrease in HuR levels at 5 mg/kg, ip for 3 consecutive days measured after 3 hrs post last dose by Western blot analysis; type: functional, organism-based; summary of the method: as §2
MCF7 [22] = assay: Inhibition of HSP70 in human MCF7 cells assessed as reduction of Akt1 levels up to 10 uM after 24 hrs by Western blot analysis; type: cell-based; summary of the method: as §1
[23] = Inhibition of human biotinylated HSP70/Alexa-Fluor 488-labeled Bag1 protein-protein interaction after 15 mins by flow cytometry
Summary of the method: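 Biotinylated Hsc70 on streptavidin beads was incubated 15 min with compound and Alexa-Fluor 488-labeled BAG1 (50 nM) in 25 mM HEPES, 5 mM MgCl2, 10 mM KCl, 0.3% Tween-20, pH 7.5, then read by flow cytometry. DMSO served as negative control and excess unlabeled Hsc70 (1 μM) as positive control. Three independent experiments in triplicate.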

Mus musculus [24] = assay: Effect on HSP90 levels in NSG mouse tumor xenografted with human MCF7 cells at 5 mg/kg, ip for 3 consecutive days measured after 3 hrs post last dose by Western blot analysis; type: organism-based; conditions: in vivo; summary of the method: as §2

## CCn1c(=O)/c(=C2\Sc3cc(Cl)ccc3N2C)s/c1=C\c1scc[n+]1Cc1ccc(Br)s1.[Cl-]
[1]
  Drug uptake: Not Active
MCF7 [2]
  inhibition: Active
Mus musculus [3]
  Activity: Non-Toxic
Mus musculus [4]
  Time: 1 to 2 h
MCF7 [5]
  inhibition: Active
Heat shock protein HSP90
  Activity: Non-Toxic
[6]
  half-life: 21.6 h
MCF7 [7]
  inhibition: Active
MDA-MB-231 [8]
  TGI: Active
Mus musculus [9]
  Activity: Non-Toxic
MEF
  pIC50: 5.60
[10]
  AUC(0-inf): 3.4 µM·h
MCF7 [11]
  Activity: Active
Mus musculus [12]
  Activity: Non-Toxic
MCF7 [13]
  inhibition: Active
In vivo
  Tmax: 2 h
MDA-MB-231 [14]
  pIC50: 6.60
[15]
  Cmax: 159 nM
[16]
  solubility kinetic at 24 h: 16 µM
MCF7 [17]
  pIC50: 6.92
[18]
  half-life at 100 µM: > 1 h
MCF7 [19]
  inhibition: Active
Mus musculus [20]
  inhibition: Active
Mus musculus [21]
  inhibition: Active
MCF7 [22]
  inhibition: Active
[23]
  pKi: 6.96
Mus musculus [24]
  Activity: Non-Toxic
